# Calls of active or inactive are those of the source. The calls are words filed in the database; no cut-off is given here.
# Experiments:
# Renin [1] = target: T1, Renin (Homo sapiens, UniProt P00797); experiment: Inhibition of human recombinant renin
# T1 sequence (P00797 whole entry): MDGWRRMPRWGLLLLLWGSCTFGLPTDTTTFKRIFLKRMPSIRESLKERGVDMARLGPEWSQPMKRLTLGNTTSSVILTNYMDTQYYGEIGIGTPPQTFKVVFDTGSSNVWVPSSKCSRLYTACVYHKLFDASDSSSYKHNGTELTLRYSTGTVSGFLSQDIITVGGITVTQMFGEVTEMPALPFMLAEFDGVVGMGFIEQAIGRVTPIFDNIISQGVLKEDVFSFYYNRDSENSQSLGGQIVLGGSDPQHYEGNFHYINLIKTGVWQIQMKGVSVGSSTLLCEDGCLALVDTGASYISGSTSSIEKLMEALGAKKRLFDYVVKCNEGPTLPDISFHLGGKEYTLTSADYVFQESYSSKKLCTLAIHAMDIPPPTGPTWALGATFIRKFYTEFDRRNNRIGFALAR
# Renin [2] = target: T1, Renin; experiment: Inhibition of human recombinant renin in presence of human plasma by competitive radioimmunoassay; assay type: cell-free
# [3] = AUC (0 to t) in rat at 10 mg/kg, po and 2 mg/kg, iv; assay type: ADME, organism-based; conditions: plasma
# Summary of the method: (§1)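 Rats dosed with the fumarate salt at 10 mg/kg by oral route and 2 mg/kg intravenously. Plasma concentrations measured over time, and PK parameters derived from them.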
# [4] = Clearance in rat at 2 mg/kg, iv; assay type: ADME, organism-based; set-up: dose 2 mg/kg, route intravenous; conditions: in vivo; summary of the method: as §1
# [5] = AUC (infinity) in rat at 10 mg/kg, po and 2 mg/kg, iv; assay type: ADME, organism-based; conditions: plasma; summary of the method: as §1
# [6] = Half life in rat at 10 mg/kg, po and 2 mg/kg, iv; assay type: ADME, organism-based; conditions: in vivo; summary of the method: as §1
# [7] = Volume of distribution at steady state in rat at 10 mg/kg, po and 2 mg/kg, iv; assay type: ADME, organism-based; conditions: in vivo, read-out: Vdss
# [8] = Cmax in rat at 10 mg/kg, po and 2 mg/kg, iv; assay type: ADME, organism-based; conditions: in vivo; summary of the method: as §1
# [9] = Oral bioavailability in rat at 10 mg/kg; assay type: ADME, organism-based; conditions: in vivo; summary of the method: as §1
# [10] = Tmax in rat at 10 mg/kg, po and 2 mg/kg, iv; assay type: ADME, organism-based; conditions: in vivo; summary of the method: as §1
# [11] = Oral bioavailability in dog; assay type: ADME, organism-based, Canis lupus familiaris; conditions: in vivo
# [12] = Solubility in water; assay type: physicochemical
# [13] = Terminal half life in dog; assay type: ADME, organism-based, Canis lupus familiaris; conditions: in vivo, read-out: beta t1/2 (converted)
# Macaca fascicularis [14] = organism: Macaca fascicularis; experiment: Terminal half life in cynomolgus monkey; conditions: in vivo, read-out: beta t1/2 (converted)
# [15] = target: Voltage-gated inwardly rectifying potassium channel KCNH2 (Homo sapiens, UniProt Q12809); experiment: Inhibition of human ERG by patch clamp assay
# Macaca fascicularis [16] = experiment: Oral bioavailability in cynomolgus monkey; conditions: in vivo
# Rattus norvegicus = experiment: Antihypertensive activity in double transgenic rat model assessed as reduction in blood pressure at 60 mg/kg, po administered on day 2 and day 3 after vehicle treatment on day 1; assay type: functional, organism-based; set-up: dose 60 mg/kg
# Summary of the method: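 Telemetered double transgenic rats carrying human angiotensinogen and human renin genes (n = 4). Vehicle given on day 1 with blood pressure monitored over 24 h. Oral gavage at 60 mg/kg at t = 24 h and 48 h, with blood pressure followed continuously by telemetry.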
# in vivo = conditions: rat, po
# Voltage-gated inwardly rectifying potassium channel KCNH2, sequence (Q12809 whole entry): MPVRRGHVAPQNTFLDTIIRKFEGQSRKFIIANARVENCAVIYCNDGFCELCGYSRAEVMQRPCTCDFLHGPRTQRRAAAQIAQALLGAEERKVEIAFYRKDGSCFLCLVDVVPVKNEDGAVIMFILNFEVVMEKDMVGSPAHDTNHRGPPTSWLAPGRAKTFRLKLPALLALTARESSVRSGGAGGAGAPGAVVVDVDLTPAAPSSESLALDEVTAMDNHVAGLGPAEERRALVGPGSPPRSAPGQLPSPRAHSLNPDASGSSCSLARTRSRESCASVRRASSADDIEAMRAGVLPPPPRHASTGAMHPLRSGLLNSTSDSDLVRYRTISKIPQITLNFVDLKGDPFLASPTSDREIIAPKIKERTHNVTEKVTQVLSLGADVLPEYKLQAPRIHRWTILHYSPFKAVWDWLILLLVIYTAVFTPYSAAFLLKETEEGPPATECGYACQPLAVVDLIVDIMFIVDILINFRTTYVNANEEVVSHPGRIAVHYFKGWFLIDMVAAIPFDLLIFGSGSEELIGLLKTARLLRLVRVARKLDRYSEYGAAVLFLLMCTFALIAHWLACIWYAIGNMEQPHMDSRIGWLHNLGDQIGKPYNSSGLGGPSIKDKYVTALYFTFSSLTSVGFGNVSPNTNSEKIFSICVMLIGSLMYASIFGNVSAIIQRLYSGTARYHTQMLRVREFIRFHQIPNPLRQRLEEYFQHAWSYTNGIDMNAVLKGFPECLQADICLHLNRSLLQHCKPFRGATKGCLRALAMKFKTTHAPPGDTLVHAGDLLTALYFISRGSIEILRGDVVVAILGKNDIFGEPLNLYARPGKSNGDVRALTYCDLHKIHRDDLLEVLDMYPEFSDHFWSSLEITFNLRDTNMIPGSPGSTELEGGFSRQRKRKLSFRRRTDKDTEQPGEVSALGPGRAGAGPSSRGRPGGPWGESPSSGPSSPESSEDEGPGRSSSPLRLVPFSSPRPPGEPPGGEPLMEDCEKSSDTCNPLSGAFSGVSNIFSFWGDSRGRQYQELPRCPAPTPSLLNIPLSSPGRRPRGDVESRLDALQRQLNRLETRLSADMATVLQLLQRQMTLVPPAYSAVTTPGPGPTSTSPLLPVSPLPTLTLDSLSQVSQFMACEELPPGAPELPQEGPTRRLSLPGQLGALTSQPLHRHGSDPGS
smiles,measurement,setting,value
CNC[C@H](CC1CCCCC1)NC(=O)N1CCC[C@@H]([C@@](O)(CCCCOC)c2cccc(OC(F)(F)F)c2)C1,IC50,Renin [1],69 nM
CNC[C@H](CC1CCCCC1)NC(=O)N1CCC[C@@H]([C@@](O)(CCCCOC)c2cccc(C(F)(F)F)c2)C1,IC50,Renin [1],7 nM
same,IC50,Renin [2],389 nM
CNC[C@H](CC1CCCCC1)NC(=O)N1CCC[C@@H]([C@@](O)(CCCCOC)c2cc(C)ccc2F)C1,IC50,Renin [1],3.5 nM
same,IC50,Renin [2],67 nM
COCCCC[C@@](O)(c1ccccc1)[C@@H]1CCCN(C(=O)N[C@H](CN)CC2CCCCC2)C1.O=C(O)/C=C/C(=O)O,AUC(0-t),[3],221 ng·h/mL
same,clearance,[4],46 mL/min/kg
same,AUC(0-inf),[5],192 ng·h/mL
same,half-life,[6],5.1 h
same,Vd,[7],56 L/kg
same,Cmax,[8],28 ng/mL
same,bioavailability,[9],7.5%
same,Tmax,[10],2.3 h
CCc1cccc([C@](O)(CCCCOC)[C@@H]2CCCN(C(=O)N[C@H](CNC)CC3CCCCC3)C2)c1,IC50,Renin [1],9 nM
same,IC50,Renin [2],285 nM
CCOCCCC[C@@](O)(c1ccccc1)[C@@H]1CCCN(C(=O)N[C@H](CNC)CC2CCCCC2)C1,IC50,Renin [1],16 nM
same,IC50,Renin [2],162 nM
CNC[C@H](CC1CCCCC1)NC(=O)N1CCC[C@@H]([C@@](O)(CCCCOC)c2ccccc2F)C1,IC50,Renin [1],4 nM
same,IC50,Renin [2],61 nM
CCOCCCC[C@@](O)(c1ccccc1)[C@@H]1CCCN(C(=O)N[C@H](CN)CC2CCCCC2)C1,IC50,Renin [1],38 nM
same,IC50,Renin [2],490 nM
CNC[C@H](CC1CCCCC1)NC(=O)N1CCC[C@@H]([C@@](O)(CCCCOC)c2cccc(Cl)c2F)C1.O=C(O)/C=C/C(=O)O,clearance,[4],30 mL/min/kg
same,AUC(0-inf),[5],254 ng·h/mL
same,half-life,[6],8 h
same,Vd,[7],16 L/kg
same,Cmax,[8],28 ng/mL
same,bioavailability,[9],5.5%
same,Tmax,[10],4.3 h
CCOCCCO[C@@H](c1cccc(Cl)c1Cl)[C@@H]1CCCN(C(=O)N[C@H](CNC)CC2CCCCC2)C1,IC50,Renin [1],125 nM
CCOCCCO[C@@H](c1cccc(F)c1)[C@@H]1CCCN(C(=O)N[C@H](CNC)CC2CCCCC2)C1,IC50,Renin [1],11 nM
same,IC50,Renin [2],84 nM
CNC[C@H](CC1CCCCC1)NC(=O)N1CCC[C@@H]([C@@](O)(CCCCOC)c2cccc(F)c2)C1,IC50,Renin [1],3 nM
same,IC50,Renin [2],47 nM
CNC[C@H](CC1CCCCC1)NC(=O)N1CCC[C@@H]([C@@H](OCCCOC)c2cccc(Cl)c2F)C1,IC50,Renin [1],39 nM
same,IC50,Renin [2],369 nM
COCCCO[C@@H](c1ccccc1)[C@@H]1CCCN(C(=O)N[C@H](CN)CC2CCCCC2)C1,IC50,Renin [1],308 nM
CNC[C@H](CC1CCCCC1)NC(=O)N1CCC[C@@H]([C@@](O)(CCCCOC)c2ccccc2)C1.O=C(O)/C=C/C(=O)O,AUC(0-t),[3],547 ng·h/mL
same,clearance,[4],66 mL/min/kg
same,AUC(0-inf),[5],689 ng·h/mL
same,Cmax,[8],101 ng/mL
same,bioavailability,[9],33.6%
same,Tmax,[10],2 h
CNC[C@H](CC1CCCCC1)NC(=O)N1CCC[C@@H]([C@@](O)(CCCCOC)c2ccccc2Cl)C1,IC50,Renin [1],7 nM
same,IC50,Renin [2],151 nM
COCCCC[C@@](O)(c1ccccc1)[C@@H]1CCCN(C(=O)N[C@H](CN)CC2CCCCC2)C1,IC50,Renin [1],21 nM
same,IC50,Renin [2],165 nM
CCOCCCO[C@@H](c1ccccc1)[C@@H]1CCCN(C(=O)N[C@H](CN)CC2CCCCC2)C1,IC50,Renin [1],55 nM
CNC[C@H](CC1CCCCC1)NC(=O)N1CCC[C@@H]([C@@H](OCCCOC)c2cccc(Cl)c2Cl)C1,IC50,Renin [1],609 nM
CNC[C@H](CC1CCCCC1)NC(=O)N1CCC[C@@H]([C@@H](OCCCO)c2cccc(Cl)c2)C1,IC50,Renin [1],764 nM
COCCCOc1cc(C[C@@H](C[C@H](N)[C@@H](O)C[C@H](C(=O)NCC(C)(C)C(N)=O)C(C)C)C(C)C)ccc1OC.COCCCOc1cc(C[C@@H](C[C@H](N)[C@@H](O)C[C@H](C(=O)NCC(C)(C)C(N)=O)C(C)C)C(C)C)ccc1OC.O=C(O)/C=C/C(=O)O [ALISKIREN FUMARATE],clearance,[4],55 mL/min/kg
same,AUC(0-inf),[5],31 ng·h/mL
same,Cmax,[8],4 ng/mL
same,bioavailability,[9],1.2%
same,Tmax,[10],0.1 h
CNC[C@H](CC1CCCCC1)NC(=O)N1CCC[C@@H]([C@@](O)(CCCCOC)c2cccc(Cl)c2)C1.O=C(O)/C=C/C(=O)O,bioavailability,[11],38%
same,clearance,[4],33 mL/min/kg
same,AUC(0-inf),[5],530 ng·h/mL
same,solubility,[12],> 1000 µg/mL
same,half-life,[13],16 h
same,half-life,Macaca fascicularis [14],16 h
same,IC50,[15],> 30000 nM
same,bioavailability,Macaca fascicularis [16],17%
same,Cmax,[8],73 ng/mL
same,bioavailability,[9],12.9%
same,Tmax,[10],3.3 h
CNC[C@H](CC1CCCCC1)NC(=O)N1CCC[C@@H]([C@@H](OCCCOC)c2cccc(F)c2)C1,IC50,Renin [1],58 nM
CCOCCCO[C@@H](c1cccc(Cl)c1)[C@@H]1CCCN(C(=O)N[C@H](CNC)CC2CCCCC2)C1,IC50,Renin [1],4 nM
COCCCC[C@@](O)(c1cccc(Cl)c1)[C@@H]1CCCN(C(=O)N[C@H](CNCC(F)(F)F)CC2CCCCC2)C1,IC50,Renin [1],46 nM
same,IC50,Renin [2],1400 nM
CNC[C@H](CC1CCCCC1)NC(=O)N1CCC[C@@H]([C@@](O)(CCCCOC)c2cccc(C)c2)C1,IC50,Renin [1],2.5 nM
same,IC50,Renin [2],67 nM
CNC[C@H](CC1CCCCC1)NC(=O)N1CCC[C@@H]([C@@](O)(CCCCOC)c2cccc(Br)c2)C1,IC50,Renin [1],0.13 nM
same,IC50,Renin [2],12 nM
CNC[C@H](CC1CCCCC1)NC(=O)N1CCC[C@@H]([C@@](O)(CCCCOC)c2cccc(F)c2)C1.O=C(O)/C=C/C(=O)O,AUC(0-t),[3],433 ng·h/mL
same,clearance,[4],59 mL/min/kg
same,AUC(0-inf),[5],510 ng·h/mL
same,half-life,[6],9.6 h
same,Cmax,[8],83 ng/mL
same,bioavailability,[9],21.1%
same,Tmax,[10],2.7 h
CCOCCCO[C@@H](c1ccccc1)[C@@H]1CCCN(C(=O)N[C@H](CNC)CC2CCCCC2)C1,IC50,Renin [1],40 nM
same,IC50,Renin [2],447 nM
CNC[C@H](CC1CCCCC1)NC(=O)N1CCC[C@@H]([C@@](O)(CCCCOC)c2cccc(OC)c2)C1,IC50,Renin [1],13 nM
same,IC50,Renin [2],88 nM
CNC[C@H](CC1CCCCC1)NC(=O)N1CCC[C@@H]([C@@](O)(CCCCOC)c2cccc(C#N)c2)C1,IC50,Renin [1],37 nM
same,IC50,Renin [2],86 nM
CNC[C@H](CC1CCCCC1)NC(=O)N1CCC[C@@H]([C@@](O)(CCCCO)c2cccc(Cl)c2)C1,IC50,Renin [1],21 nM
same,IC50,Renin [2],315 nM
CNC[C@H](CC1CCCCC1)NC(=O)N1CCC[C@@H]([C@@](O)(CCCCOC)c2cccc(Cl)c2)C1 [listing 1 of 2 here],IC50,Renin [2],13 nM
CNC[C@H](CC1CCCCC1)NC(=O)N1CCC[C@@H]([C@@](O)(CCCCOC)c2cc(F)cc(Cl)c2)C1,IC50,Renin [1],0.9 nM
same,IC50,Renin [2],28 nM
CNC[C@H](CC1CCCCC1)NC(=O)N1CCC[C@@H]([C@@](O)(CCCCOC)c2ccccc2)C1,IC50,Renin [1],7 nM
same,IC50,Renin [2],64 nM
CCNC[C@H](CC1CCCCC1)NC(=O)N1CCC[C@@H]([C@@](O)(CCCCOC)c2cccc(Cl)c2)C1,IC50,Renin [1],6 nM
same,IC50,Renin [2],154 nM
CNC[C@H](CC1CCCCC1)NC(=O)N1CCC[C@@H]([C@@](O)(CCCCOC)c2cccc(Cl)c2)C1 [listing 2 of 2 here],Activity,Rattus norvegicus,Active
CNC[C@H](CC1CCCCC1)NC(=O)N1CCC[C@@H]([C@@](O)(CCCCOC)c2cccc(Cl)c2F)C1,IC50,Renin [1],0.1 nM
same,IC50,Renin [2],27 nM
CCOCCCO[C@@H](c1cccc(Cl)c1)[C@@H]1CCCN(C(=O)N[C@H](CN)CC2CCCCC2)C1,IC50,Renin [1],5.5 nM
same,IC50,Renin [2],190 nM
COCCCOc1cc(C[C@@H](C[C@H](N)[C@@H](O)C[C@H](C(=O)NCC(C)(C)C(N)=O)C(C)C)C(C)C)ccc1OC,bioavailability,in vivo,2.4%
CCOCCCO[C@@H](c1ccccc1)[C@@H]1CCCN(C(=O)N[C@H](CNC)CC2CCCCC2)C1.O=C(O)/C=C/C(=O)O,clearance,[4],59 mL/min/kg
same,AUC(0-inf),[5],882 ng·h/mL
same,Vd,[7],22 L/kg
same,Cmax,[8],91 ng/mL
same,bioavailability,[9],35.8%
same,Tmax,[10],3 h
CNC[C@H](CC1CCCCC1)NC(=O)N1CCC[C@@H]([C@@](O)(CCCCOC)c2cccc(F)c2F)C1,IC50,Renin [1],0.14 nM
same,IC50,Renin [2],20 nM
CCOCCCC[C@@](O)(c1ccccc1)[C@@H]1CCCN(C(=O)N[C@H](CNC)CC2CCCCC2)C1.O=C(O)/C=C/C(=O)O,AUC(0-t),[3],745 ng·h/mL
same,clearance,[4],79 mL/min/kg
same,AUC(0-inf),[5],833 ng·h/mL
same,half-life,[6],8.7 h
same,Vd,[7],55 L/kg
same,Cmax,[8],135 ng/mL
same,bioavailability,[9],48.3%
same,Tmax,[10],3 h

# Source: ChEMBL document CHEMBL1136958, “Design and optimization of renin inhibitors: Orally bioavailable alkyl amines” (Bioorg Med Chem Lett, 2009)
